Data as given in ChEMBL document CHEMBL3120126, “Discovery of hepatitis C virus NS3-4A protease inhibitors with improved barrier to resistance and favorable liver distribution” (J Med Chem, 2014).

How the values were obtained:
[1] = Volume of distribution at steady state in rat at 4 mg/kg, iv; type: ADME, organism-based; design: dose 4 mg/kg, route intravenous; conditions: in vivo, read-out: Vdss
In short: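 Rats received intravenous dosing in a vehicle of 70% PEG-400.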

[2] = Cmax in rat at 10 mg/kg, po; type: ADME, organism-based; design: dose 10 mg/kg, route oral; conditions: in vivo
Liver = test: Liver-to-plasma partition coefficient in rat
[3] = Drug uptake in rat liver after 8 hrs; type: ADME, tissue-based; conditions: read-out: Drug uptake
[4] = Oral bioavailability in rat at 10 mg/kg; type: ADME, organism-based; conditions: in vivo
In short: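 Bioavailability was derived from rat oral dosing in 1% N-methyl-2-pyrrolidone, 0.5% Methocel and 0.3% Tween-80, compared with intravenous dosing in a 70% PEG-400-based vehicle.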

[5] = AUC in rat at 10 mg/kg, po; type: ADME, organism-based; design: dose 10 mg/kg, route oral; conditions: plasma

| Structure (SMILES) | Vd [1] [L/kg] | Cmax [2] [µM] | Kp (Liver) | concentration at 8 h [3] [µM] | bioavailability [4] [%] | AUC [5] [µM·h] |
| --- | --- | --- | --- | --- | --- | --- |
| COc1ccc2c(O[C@@H]3C[C@H]4C(=O)N[C@]5(C(=O)NS(=O)(=O)C6CC6)C[C@H]5/C=C\CCCCC[C@H](NC(=O)c5ccn(CC(F)F)n5)C(=O)N4C3)cc(OC(C)C)nc2c1C | 0.86 | 0.3 | 323 | 6.5 | 6.1 | 0.36 |
| COc1ccc2c(O[C@@H]3C[C@H]4C(=O)N[C@]5(C(=O)NS(=O)(=O)C6(C)CC6)C[C@H]5/C=C\CCCCC[C@H](NC(=O)c5cnn(C)n5)C(=O)N4C3)cc(OC(C)C)nc2c1C | 2 | 0.87 | > 1500 | 73 | 16 | 1.4 |
| COc1ccc2c(O[C@@H]3C[C@H]4C(=O)N[C@]5(C(=O)NS(=O)(=O)C6(C)CC6)C[C@H]5/C=C\CCCCC[C@H](NC(=O)c5ccn(C)n5)C(=O)N4C3)cc(OC(C)C)nc2c1C | 0.97 | 1.3 | > 1500 | 56 | 14 | 1.4 |
| COc1ccc2c(O[C@@H]3C[C@H]4C(=O)N[C@]5(C(=O)NS(=O)(=O)C6CC6)C[C@H]5/C=C\CCCCC[C@H](NC(=O)c5ccn(CC(F)(F)F)n5)C(=O)N4C3)cc(OC(C)C)nc2c1C | 3.3 | 0.88 | 360 | 11 | 11 | 1.3 |
